# The array DNA melting data of Ke et al. (doi:10.1101/2024.01.08.574731)
# Columns and labels:
# [1] = folding enthalpy; higher = less favourable; fluorescence melt of hairpins on a sequencing array, two-state fit; conditions: sodium 0.088 M
# Method in brief: (§1)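 To match UV melts, fitted temperatures were raised by 9.35 °C. These fits were bootstrapped two-state models that gave melting temperature and folding enthalpy, combined by inverse variance over four replicates. The input was normalised Cy3 fluorescence of library hairpins with annealed Cy3 and quencher oligos on a sequenced MiSeq flow cell, imaged in 50 mM Na-HEPES pH 8.0, 25 mM NaCl in 2.5 °C steps up to 60 °C.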
# [2] = melting temperature; fluorescence melt of hairpins on a sequencing array, two-state fit, raised by 9.35 °C to match UV melts; conditions: sodium 0.088 M
# Method in brief: as §1
Sequence,folding enthalpy [1],Tm [2]
GAAATACGAAAGTAATTC (((.(((....))).))),-15 kcal/mol,32.9 °C
GAAATACGAAAGTATTC (((.(((....)))))),-12.8 kcal/mol,38.9 °C
GAAATAGAAATATTTC ((((((....)))))),-21.9 kcal/mol,32.7 °C
GAAATCCCGAAAGGGTTC (((..(((....)))))),-9.79 kcal/mol,26.2 °C
GAAATCCGAAAGGATTC (((.(((....)))))),-11.2 kcal/mol,46.4 °C
GAAATCGGAAACGATCTC ((.((((....)))).)),-17.4 kcal/mol,29.3 °C
GAACAACGAAAGTTATTC (((.(((....))).))),-18.4 kcal/mol,30.1 °C
GAACAACGAAAGTTTTC (((.(((....)))))),-11.8 kcal/mol,28.2 °C
GAACAAGGAAACCTGTTC (((((.(....).))))),-25.7 kcal/mol,37.3 °C
GAACACACGAAAGTGTTC (((..(((....)))))),-20.5 kcal/mol,46.2 °C
GAACACGAAAGTGAGTTC ((((((....)))..))),-16.4 kcal/mol,35.7 °C
GAACACGAAAGTGGGTTC ((((((....)))..))),-16.4 kcal/mol,37.1 °C
GAACACGAAAGTGGTTTC ((((((....)))..))),-14 kcal/mol,35.5 °C
GAACACGAAAGTGTTC ((((((....)))))),-30.9 kcal/mol,69 °C
GAACACGAAAGTGTTTC ((((((....))).))),-12.4 kcal/mol,52.9 °C
GAACAGCGAAAGCTATTC (((.(((....))).))),-15.6 kcal/mol,34.7 °C
GAACATGGAAACACGTTC ((((.((....)).)))),-27.5 kcal/mol,33 °C
GAACATGGAAACATGTCC (.(((((....))))).),-15.4 kcal/mol,35.8 °C
GAACATGGAAACATGTTC (((((((....))))))),-43.3 kcal/mol,56.2 °C

Sequence,folding enthalpy [1],Tm [2]
GAACCAGAAATGGTTC ((((((....)))))),-33.6 kcal/mol,54.2 °C
GAACCAGGAAACTGGTTC (((((((....))))))),-45.1 kcal/mol,62 °C
GAACCCGAAAGGGATTTC ((((((....)))..))),-11.1 kcal/mol,29.5 °C
GAACCCGAAAGGGCGTTC ((((((....)))..))),-11.9 kcal/mol,33.7 °C
GAACCCGAAAGGGCTTC ((((((....))).))),-15 kcal/mol,46.3 °C
GAACGCCCGAAAGGGTTC (((..(((....)))))),-10.8 kcal/mol,30.3 °C
GAACGCGAAAGCGCTTTC ((((((....)))..))),-8.13 kcal/mol,29.7 °C
GAACGCGAAAGCGGCTTC ((((((....)))..))),-14.9 kcal/mol,53.3 °C
GAACGCGAAAGCGGTTC ((((((....))).))),-14.3 kcal/mol,57.3 °C
GAACGCGAAAGCGTTTTC ((((((....)))..))),-11.6 kcal/mol,56.6 °C
GAACGCGGAAACACGTTC (((((.(....).))))),-45.6 kcal/mol,48.1 °C
GAACGGGGAAACCTGTTC ((((.((....)).)))),-32.4 kcal/mol,49 °C
GAACTCGGAAACGAGCTC ((.((((....)))).)),-19 kcal/mol,42.2 °C
GAACTCGGAAACGAGTCC (.(((((....))))).),-14.6 kcal/mol,43.4 °C
GAACTCGGAAACGGGTTC ((((.((....)).)))),-35.1 kcal/mol,50.4 °C
GAACTGAAAAGTTC (((((....))))),-24.3 kcal/mol,46.6 °C
GAACTGGGAAACCGGTTC ((((.((....)).)))),-39.6 kcal/mol,50.1 °C
GAACTGGGAAACTGGTTC ((((..(....)..)))),-25.8 kcal/mol,33.3 °C
GAAGAACCGAAAGGTTTC (((..(((....)))))),-11.5 kcal/mol,33 °C
